In ChEMBL document CHEMBL3046018, “Design, syntheses and 3D-QSAR studies of novel N-phenyl pyrrolidin-2-ones and N-phenyl-1H-pyrrol-2-ones as protoporphyrinogen oxidase inhibitors” (Bioorg Med Chem, 2010):
pKi: −log10 of the molar value.

Tests used:
[1] = test system: Eclipta prostrata; experiment: Herbicidal activity against Eclipta prostrata assessed as growth inhibition at 150 g ai/ha using post-emergence protocol under greenhouse conditions measured 15 days after compound treatment; format: functional; conditions: 360 h, read-out: GI
Procedure, shortened: (§1)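 Post-emergence greenhouse spray on pot-grown broadleaf weeds at the 2-leaf stage. Formulation concentrates were diluted with water. Soil was clay, pH 6.5, 1.6% organic matter, 37.3% clay particles, CEC 12.1 mol/kg. The rate was total active ingredient divided by pot surface area. Untreated seedlings and DMF-treated seedlings served as controls.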

[2] = test system: Chenopodium album; experiment: Herbicidal activity against Chenopodium album assessed as growth inhibition at 150 g ai/ha using post-emergence protocol under greenhouse conditions measured 15 days after compound treatment; format: functional; conditions: 360 h, read-out: GI; procedure, shortened: as §1
[3] = test system: Amaranthus retroflexus; experiment: Herbicidal activity against Amaranthus retroflexus assessed as growth inhibition at 150 g ai/ha using post-emergence protocol under greenhouse conditions measured 15 days after compound treatment; format: functional; conditions: 360 h, read-out: GI; procedure, shortened: as §1
[4] = test system: Brassica juncea; experiment: Herbicidal activity against Brassica juncea assessed as growth inhibition at 150 g ai/ha using post-emergence protocol under greenhouse conditions measured 15 days after compound treatment; format: functional; conditions: 360 h, read-out: GI; procedure, shortened: as §1
[5] = test system: Setaria viridis; experiment: Herbicidal activity against Setaria viridis assessed as growth inhibition at 150 g ai/ha using post-emergence protocol under greenhouse conditions measured 15 days after compound treatment; format: functional; conditions: 360 h, read-out: GI
Procedure, shortened: (§2)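 Grass weeds were grown in pots in the greenhouse and sprayed post-emergence at the 1-leaf stage. The spray was formulation concentrate diluted in water. Soil was clay, pH 6.5, 1.6% organic matter, 37.3% clay particles, CEC 12.1 mol/kg. The g.ai/ha rate was active ingredient over pot surface area. Controls were untreated and DMF-treated seedlings.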

[6] = test system: Echinochloa crus-galli; experiment: Herbicidal activity against Echinochloa crus-galli (barnyard grass) assessed as growth inhibition at 150 g ai/ha using post-emergence protocol under greenhouse conditions measured 15 days after compound treatment; format: functional; conditions: 360 h, read-out: GI; procedure, shortened: as §2
[7] = test system: Digitaria sanguinalis; experiment: Herbicidal activity against Digitaria sanguinalis (hairy crabgrass) assessed as growth inhibition at 150 g ai/ha using post-emergence protocol under greenhouse conditions measured 15 days after compound treatment; format: functional; conditions: 360 h, read-out: GI; procedure, shortened: as §2
[8] = molecular target: T1, Protoporphyrinogen oxidase (Homo sapiens, UniProt P50336); experiment: Inhibition of Homo sapiens (human) protoporphyrinogen oxidase; conditions: read-out: Ki
T1 sequence (P50336 whole entry): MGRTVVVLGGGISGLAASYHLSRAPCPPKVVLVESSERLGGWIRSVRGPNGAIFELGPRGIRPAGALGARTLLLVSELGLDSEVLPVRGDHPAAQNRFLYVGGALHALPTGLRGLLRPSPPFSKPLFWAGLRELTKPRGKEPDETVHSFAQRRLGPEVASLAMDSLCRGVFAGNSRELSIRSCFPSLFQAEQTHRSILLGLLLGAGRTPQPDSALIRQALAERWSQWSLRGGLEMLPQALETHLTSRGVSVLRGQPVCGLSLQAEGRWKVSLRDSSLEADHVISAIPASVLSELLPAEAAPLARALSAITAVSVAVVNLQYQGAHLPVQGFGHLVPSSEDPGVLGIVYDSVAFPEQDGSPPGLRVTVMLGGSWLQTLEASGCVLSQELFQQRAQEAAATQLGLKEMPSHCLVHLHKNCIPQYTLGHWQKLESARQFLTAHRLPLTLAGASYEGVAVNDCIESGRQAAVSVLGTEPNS

With `C=CCOC1C2=C(CCCC2)C(=O)N1c1cc(OCC)c(Cl)cc1F` (stereo not drawn) as the molecule, how does the inhibition of growth at 150 g/ha [1] read?
The inhibition of growth at 150 g/ha was 100%.

And the inhibition of growth at 150 g/ha [2]?
Its inhibition of growth at 150 g/ha is 100%.

What about the inhibition of growth at 150 g/ha [3] of the same molecule?
The inhibition of growth at 150 g/ha was 100%.

What about the inhibition of growth at 150 g/ha [4] of the same molecule?
Its inhibition of growth at 150 g/ha is 50%.

What about the inhibition of growth at 150 g/ha [5] of the same molecule?
Its inhibition of growth at 150 g/ha is 50%.

And the inhibition of growth at 150 g/ha [6]?
Its inhibition of growth at 150 g/ha is 50%.

What about the inhibition of growth at 150 g/ha [7] of the same molecule?
The inhibition of growth at 150 g/ha was 50%.

What about the pKi [8] of the same molecule?
Its pKi is 5.15.

With `CCCOc1cc(N2CC3=C(CCCC3)C2=O)c(Cl)cc1Cl` as the molecule, how does the inhibition of growth at 150 g/ha [1] read?
The inhibition of growth at 150 g/ha was less than 50%.

And the inhibition of growth at 150 g/ha [2]?
Its inhibition of growth at 150 g/ha is less than 50%.

What about the inhibition of growth at 150 g/ha [3] of the same molecule?
Its inhibition of growth at 150 g/ha is greater than 80%.

What about the inhibition of growth at 150 g/ha [4] of the same molecule?
The inhibition of growth at 150 g/ha was less than 50%.

What about the inhibition of growth at 150 g/ha [5] of the same molecule?
The inhibition of growth at 150 g/ha was less than 50%.

And the inhibition of growth at 150 g/ha [6]?
Its inhibition of growth at 150 g/ha is less than 50%.

What about the inhibition of growth at 150 g/ha [7] of the same molecule?
Its inhibition of growth at 150 g/ha is less than 50%.

And the pKi [8]?
The pKi was 6.52.

`CCOC(=O)C(C)Oc1cc(N2C(=O)C3CCCCC3C2=O)c(F)cc1Cl` (stereo not drawn) was tested. Which inhibition of growth at 150 g/ha [1] did it give?
The inhibition of growth at 150 g/ha was greater than 80%.

What about the inhibition of growth at 150 g/ha [2] of the same molecule?
The inhibition of growth at 150 g/ha was 50%.

What about the inhibition of growth at 150 g/ha [3] of the same molecule?
Its inhibition of growth at 150 g/ha is 100%.

And the inhibition of growth at 150 g/ha [4]?
Its inhibition of growth at 150 g/ha is 50%.

What about the inhibition of growth at 150 g/ha [5] of the same molecule?
The inhibition of growth at 150 g/ha was less than 50%.

What about the inhibition of growth at 150 g/ha [6] of the same molecule?
The inhibition of growth at 150 g/ha was less than 50%.

What about the inhibition of growth at 150 g/ha [7] of the same molecule?
Its inhibition of growth at 150 g/ha is less than 50%.

And the pKi [8]?
Its pKi is 5.48.

With `COC1C2=C(CCCC2)C(=O)N1c1cc(OCc2cccc(Cl)c2)c(Cl)cc1F` (stereo not drawn) as the molecule, how does the inhibition of growth at 150 g/ha [1] read?
Its inhibition of growth at 150 g/ha is 50%.

What about the inhibition of growth at 150 g/ha [2] of the same molecule?
Its inhibition of growth at 150 g/ha is 50%.

And the inhibition of growth at 150 g/ha [3]?
The inhibition of growth at 150 g/ha was 50%.

And the inhibition of growth at 150 g/ha [4]?
Its inhibition of growth at 150 g/ha is 50%.

What about the inhibition of growth at 150 g/ha [5] of the same molecule?
The inhibition of growth at 150 g/ha was less than 50%.

What about the inhibition of growth at 150 g/ha [6] of the same molecule?
Its inhibition of growth at 150 g/ha is 50%.

What about the inhibition of growth at 150 g/ha [7] of the same molecule?
The inhibition of growth at 150 g/ha was less than 50%.

And the pKi [8]?
Its pKi is 5.99.

`CCOC(=O)COc1cc(N2C(=O)C3CCCCC3C2O)c(F)cc1Cl` (stereo not drawn) was tested. Which inhibition of growth at 150 g/ha [1] did it give?
The inhibition of growth at 150 g/ha was less than 50%.

And the inhibition of growth at 150 g/ha [2]?
Its inhibition of growth at 150 g/ha is less than 50%.

What about the inhibition of growth at 150 g/ha [3] of the same molecule?
The inhibition of growth at 150 g/ha was less than 50%.

And the inhibition of growth at 150 g/ha [4]?
Its inhibition of growth at 150 g/ha is less than 50%.

What about the inhibition of growth at 150 g/ha [5] of the same molecule?
The inhibition of growth at 150 g/ha was less than 50%.

What about the inhibition of growth at 150 g/ha [6] of the same molecule?
Its inhibition of growth at 150 g/ha is less than 50%.

And the inhibition of growth at 150 g/ha [7]?
The inhibition of growth at 150 g/ha was less than 50%.

What about the pKi [8] of the same molecule?
The pKi was 3.91.

`CCOC(=O)COc1cc(N2C(=O)C3CCCCC3C2=O)c(F)cc1Cl` (stereo not drawn) was tested. Which inhibition of growth at 150 g/ha [1] did it give?
Its inhibition of growth at 150 g/ha is less than 50%.

What about the inhibition of growth at 150 g/ha [2] of the same molecule?
The inhibition of growth at 150 g/ha was less than 50%.

And the inhibition of growth at 150 g/ha [3]?
The inhibition of growth at 150 g/ha was less than 50%.

What about the inhibition of growth at 150 g/ha [4] of the same molecule?
The inhibition of growth at 150 g/ha was less than 50%.

And the inhibition of growth at 150 g/ha [5]?
Its inhibition of growth at 150 g/ha is less than 50%.

What about the inhibition of growth at 150 g/ha [6] of the same molecule?
Its inhibition of growth at 150 g/ha is less than 50%.

What about the inhibition of growth at 150 g/ha [7] of the same molecule?
The inhibition of growth at 150 g/ha was less than 50%.

And the pKi [8]?
The pKi was 4.82.

`CC(C)Oc1cc(N2C(=O)C3CCCCC3C2O)c(F)cc1Cl` (stereo not drawn) was tested. Which inhibition of growth at 150 g/ha [1] did it give?
The inhibition of growth at 150 g/ha was less than 50%.

What about the inhibition of growth at 150 g/ha [2] of the same molecule?
The inhibition of growth at 150 g/ha was less than 50%.

What about the inhibition of growth at 150 g/ha [3] of the same molecule?
The inhibition of growth at 150 g/ha was less than 50%.

And the inhibition of growth at 150 g/ha [4]?
The inhibition of growth at 150 g/ha was less than 50%.

And the inhibition of growth at 150 g/ha [5]?
The inhibition of growth at 150 g/ha was less than 50%.

What about the inhibition of growth at 150 g/ha [6] of the same molecule?
Its inhibition of growth at 150 g/ha is less than 50%.

What about the inhibition of growth at 150 g/ha [7] of the same molecule?
Its inhibition of growth at 150 g/ha is less than 50%.

What about the pKi [8] of the same molecule?
The pKi was 4.32.

Which results are given for `CCOc1cc(N2CC3=C(CCCC3)C2=O)c(Cl)cc1Cl`?
inhibition of growth at 150 g/ha [1]: 50%; inhibition of growth at 150 g/ha [2]: 50%; inhibition of growth at 150 g/ha [3]: 50%; inhibition of growth at 150 g/ha [4]: < 50%; inhibition of growth at 150 g/ha [5]: < 50%; inhibition of growth at 150 g/ha [6]: < 50%; inhibition of growth at 150 g/ha [7]: < 50%; pKi [8]: 6.17

Which inhibition of growth at 150 g/ha [1] does the source give for `C=CCOc1cc(N2C(=O)C3=C(CCCC3)C2O)c(Cl)cc1Cl` (stereo not drawn) here?
The inhibition of growth at 150 g/ha was 50%.

And the inhibition of growth at 150 g/ha [2]?
The inhibition of growth at 150 g/ha was 50%.

And the inhibition of growth at 150 g/ha [3]?
Its inhibition of growth at 150 g/ha is 50%.

What about the inhibition of growth at 150 g/ha [4] of the same molecule?
Its inhibition of growth at 150 g/ha is 50%.

And the inhibition of growth at 150 g/ha [5]?
Its inhibition of growth at 150 g/ha is less than 50%.

What about the inhibition of growth at 150 g/ha [6] of the same molecule?
Its inhibition of growth at 150 g/ha is less than 50%.

What about the inhibition of growth at 150 g/ha [7] of the same molecule?
Its inhibition of growth at 150 g/ha is less than 50%.

What about the pKi [8] of the same molecule?
Its pKi is 5.13.

What does the source list for `O=C1C2=C(CCCC2)C(O)N1c1cc(OCc2cccc(F)c2)c(Cl)cc1F` (stereo not drawn)?
inhibition of growth at 150 g/ha [1]: 50%; inhibition of growth at 150 g/ha [2]: 50%; inhibition of growth at 150 g/ha [3]: > 80%; inhibition of growth at 150 g/ha [4]: 50%; inhibition of growth at 150 g/ha [5]: < 50%; inhibition of growth at 150 g/ha [6]: < 50%; inhibition of growth at 150 g/ha [7]: 50%; pKi [8]: 6.11

What does the source list for `COc1cc(N2C(=O)C3CCCCC3C2=O)c(F)cc1Cl` (stereo not drawn)?
inhibition of growth at 150 g/ha [1]: 50%; inhibition of growth at 150 g/ha [2]: < 50%; inhibition of growth at 150 g/ha [3]: 100%; inhibition of growth at 150 g/ha [4]: 50%; inhibition of growth at 150 g/ha [5]: 50%; inhibition of growth at 150 g/ha [6]: 50%; inhibition of growth at 150 g/ha [7]: 50%; pKi [8]: 5.09
